High-throughput results as filed in PubChem BioAssay.
In the library only some 4.8% were active in any assay of this set; here they are far more common.
T cruzi repl = blocks replication of Trypanosoma cruzi. T. cruzi beta-gal in NIH3T3, luminescence, 90 h. AID 1885. 300,000 tested, 1.4% active. inhibition, % (test concentration not listed);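 active = mean inhibition across valid replicates above about 55%, limit read from the data; inconclusive = mean below that limit but half or more replicates reach it; inactive = mean below it, under half of replicates reach it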;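 also: signal also drops with host cell toxicity which is not excluded here; 0% = plate median of DMSO wells and 100% = zero luminescence signal; higher percent means less beta-gal luminescence so fewer parasites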
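Assay system: NIH/3T3 fibroblasts plus reporter T. cruzi. Amount: NIH/3T3 cells, 5,000 per well. Buffer or medium: DMEM, 2% fetal bovine serum. Doses: compound pinned at 50 nL/well, DMSO. Schedule: ≥90 h infection period, 3 h prior cell attachment. Signal: luminescent β-galactosidase signal after 60 min lysis. Read-out: parasite load inhibition, %.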
Beta apoptosis = beta cell apoptosis inhibition. INS-1E cytokine-induced death, ATP luminescence, 48 h; percent of positive-control rescue, neutral wells zero. protection from apoptosis, % (test concentration not listed). 300,000 tested, 0.8% active. AID 435005;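 active = Every replicate reaches about 75%, or at least half do and their mean reaches it too, limit read from the data; inconclusive = At least half of replicates reach the limit but their mean does not; inactive = Under half of replicates reach the limit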;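 also: 0% = cytokine-treated negative control wells and 100% = positive control rescue; higher means more ATP so stronger rescue from cytokine killing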
Mot1-301 SUMO = inhibitors of SUMOylation pathway: yeast Mot1-301 growth rescue. S. cerevisiae Mot1-301 growth rescue, ATP luminescence, 38.5C; percent above DMSO median, 100 means doubled. growth rescue, % at 18.8 µM. 320,000 tested, 1% active. AID 2716;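 active = every valid replicate shows activation above 250% relative to neutral control wells; inactive = the rest, any valid replicate at or below 250%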;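 also: OY570 slx delta 5 strain wells were the positive control but not used for scaling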
CSC inhib = cancer stem cell inhibition. inhibition, % at 7.5 µM. cancer stem cell-like cells viability, luminescence. 300,000 tested, 1.1% active. AID 2717; in the data active = inhibition above about 75%; inconclusive = no clear call, values can overlap the other calls; tested in HMLE shEcad cells
WT yeast gro inh = growth inhibition of WT yeast, mitochondrial fusion screen; 190,000 tested, 2.1% active; inhibition, % at 10 µM; mitochondrial fusion phenotypic screen, WT strain; in the data active = inhibition above about 58%; tested in S. cerevisiae
Efflux pump mplx = blocks antifungal efflux pumps in multiplex yeast assay; S. cerevisiae Candida pump triplex, Nile Red efflux; inhibition, % at 10 µM; 330,000 tested, 0.44% active; AID 485275;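 active = plate passing quality check with inhibition over a set limit, or well fluorescence over plate mean plus 4 SD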;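 also: Nile Red retained in pooled yeast measured as flow cytometry median fluorescence; 0% = buffer negative control and 100% = Enniatin B positive control; higher means more Nile Red kept so more efflux inhibition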
Numbers without * were called inactive; ? = inconclusive; · = no result shown.

SMILES | T cruzi repl | Beta apoptosis | Mot1-301 SUMO | CSC inhib | WT yeast gro inh | Efflux pump mplx
CC(C)N1C2OC(C3OC4C(O3)N(C(C)C)S(=O)(=O)N4C(C)C)OC2N(C(C)C)S1(=O)=O (stereo unspecified) | -19.0 | -7.2 | 55.6 | -13.3 | 62.8* | -0.2
Cn1/c(=N/NC(=O)c2ccccc2F)sc2ccccc21 | -8.9 | -5.0 | 32.2 | · | 10.3 | -0.1
COc1cc2c(cc1OC)C(c1ccc(Br)cc1)N(C(=O)c1ccccc1C(=O)O)CC2 (stereo unspecified) | -14.5 | -1.5 | -6.9 | -3.4 | · | 0.1
Cc1ccc(/C=C2\C(=O)ON=C2c2ccccc2)o1 | -16.4 | 1.1 | 5.2 | -8.8 | 19.8 | 0.2
COc1cc(NC(=S)NCCC(c2ccccc2)c2ccccc2)c(OC)cc1Cl | 14.7 | 57.5 | -15.2 | 37.2 | -4.8 | -1.0
CCOc1ccc(C(=O)c2cc([N+](=O)[O-])ccc2Cl)cc1 | 5.2 | -9.0 | 28.1 | 17.9 | 8.2 | 0.1
Cn1nc([N+](=O)[O-])nc1Sc1nnc(-c2ccccc2)o1 | 68.8* | -15.4 | 5.1 | -1.6 | -3.4 | 0.0
CCC1(c2ccccc2)NC(=O)N(CC(=O)NNC(=O)COc2ccc(Cl)cc2C)C1=O (stereo unspecified) | · | 1.7 | -5.6 | · | · | -0.2
COc1cc2cc(C(=O)N3CCOCC3)cc(-c3ccc(C)cc3)c2cc1OC | 32.1 | 101.4* | -6.0 | -2.1 | · | -0.1
CC(=O)NCCn1c(SCc2ccc(C)cc2)nc2ccccc2c1=O | 16.1 | 3.7 | -17.8 | -0.4 | 65.3* | 0.0
COc1ccc(NC(=O)CS(=O)(=O)c2cn(CC(=O)N(C(C)C)C(C)C)c3ccccc23)c(OC)c1 | 8.8 | 1.4 | 1.4 | -18.1 | · | 0.5
COc1ccc(NC(=O)CCCC(=O)c2ccccc2)cc1OC | -3.6 | 5.2 | 499.2 | -14.3 | · | -0.4
CCOc1ccc(C(=O)NC(=S)Nc2ccccc2N2CCOCC2)cc1Br | 27.7 | -6.7 | 40.0 | 100.6* | 35.5 | 0.7
CCc1nc(N2CCCCC2C)c2oc3ccccc3c2n1 (stereo unspecified) | 19.7 | 15.0 | -9.7 | 102.4* | -18.4 | 0.3
COc1ccc(OC)c(NC(=O)COC(=O)CCCN=C2NS(=O)(=O)c3ccccc32)c1 | · | 0.5 | 6.4 | -8.5 | · | -0.1
O=C1Nc2ccccc2S/C1=C/NCc1ccccc1Cl | 5.3 | -10.5 | 0.2 | -2.0 | 17.3 | -0.4
Cc1ccc(NC(=S)N2CCN(c3ccccn3)CC2)c(C)c1 | -17.6 | -5.9 | 325.2* | -13.8 | 12.1 | 0.0
CCCCS(=O)(=O)/C=C\C=C/S(=O)(=O)CCCC | 22.9 | 85.5* | 155.7 | 110.7* | 87.6* | -0.2
CN(C)C1=NCCN1CCc1ccccc1 | · | -3.1 | -0.9 | -10.4 | · | 0.1
COc1ccc(-c2nc(=S)c3c([nH]2)Oc2ccc(C)cc2C3)cc1O | 11.1 | -3.7 | 14.0 | -9.0 | 13.1 | 0.3
O=C(N/N=C/c1cc(Cl)cc([N+](=O)[O-])c1O)c1ccc2c(c1)OCO2 | 57.5* | 22.1 | 6.1 | 31.3 | · | -0.1
O=C(Nc1cc(Sc2nc3ccccc3s2)cc([N+](=O)[O-])c1)c1cccc(F)c1F | 51.7 | · | -2.4 | 48.4 | 22.2 | -0.4
CC(C)(C)OC(=O)CC[C@@H](C(=O)NCCCCCCCCCCC(=O)N1CCN(C(=O)OC(C)(C)C)CC1)n1cc(CCCCCNC(=O)OC(C)(C)C)nn1 | · | 12.1 | 128.6 | -1.2 | · | 0.1
O=C(CNC(=O)c1ccc2c(c1)OCO2)N/N=C/c1cc(Br)ccc1O | 6.1 | 81.0* | -0.7 | · | · | -0.3
CC(C)(C)c1ccc(CNc2ccc([N+](=O)[O-])cn2)cc1 | -5.1 | -3.6 | 73.0 | 9.9 | 80.0* | 0.2
SMILES | T cruzi repl | Beta apoptosis | Mot1-301 SUMO | CSC inhib | WT yeast gro inh | Efflux pump mplx
COc1cc(SC#N)ccc1N=Cc1c(C)[nH]n(-c2ccc(Cl)cc2)c1=O | 21.4 | 69.8 | -4.8 | -1.1 | 17.3 | -0.1
CCc1nnc(NS(=O)(=O)c2ccc(N=CC3=C(O)CC(C)(C)CC3=O)cc2)s1 | -17.9 | -4.3 | -14.2 | 3.0 | -1.5 | 0.2
O=c1ccc(-c2ccc(S(=O)(=O)Nc3cccc(Br)c3)o2)n[nH]1 | 3.5 | -4.0 | -13.2 | 2.0 | · | -0.4
CC(=O)Nc1ccc(SCCN2CC[C@@H](C(C)(C)C)CCC2=O)cc1 | · | 3.1 | -13.5 | 41.2 | · | -0.1
O=C(/C=C/c1cn(-c2ccccc2)nc1-c1cccnc1)N1CCCC1 | 34.5 | · | · | · | -2.3 | ·
O=c1c2ccccc2sn1-c1ccccc1 | 64.9* | 25.6 | -19.3 | 24.4 | 94.5 | 0.3
CCN1CCN(Cc2cccc(Oc3ccc(Cl)cc3)c2)CC1 | ? | 1.4 | 4.3 | 54.5 | 17.7 | 0.1
COc1ccc2nc(-c3ccc(Cl)cc3)cc(C(=O)O)c2c1 | 4.6 | -1.7 | 29.6 | -6.2 | · | 0.1
Cc1nnsc1C(=O)N/N=C/c1ccc2ccccc2c1O | 54.7* | 124.5* | 3.9 | 77.6* | 3.3 | -0.3
COc1ccc(COC(=O)CCS(=O)(=O)c2ccc(C)cc2)cc1F | -10.0 | -0.7 | 6.9 | · | · | 0.1
CN(CCC(=O)c1ccccc1)CCC(=O)c1ccccc1 | -0.6 | -10.3 | -7.9 | 5.3 | · | -0.1
Cc1cccc(OCCn2ccnc2)c1 | 0.2 | -7.7 | -5.6 | -2.7 | · | -0.1
OCC1(Cc2ccc(Cl)cc2)CCN(Cc2ccc(Oc3ncccn3)cc2)CC1 | 59.1* | -0.8 | 4.5 | 16.2 | -7.0 | -0.1
O=C(COC(=O)c1ccc([N+](=O)[O-])o1)Nc1ccc(Br)cc1F | · | -5.8 | 336.7* | 18.2 | · | 0.1
COc1cc(C(=O)Nc2cc(C(F)(F)F)ccc2N2CCOCC2)ccc1OCC(=O)N1CCOCC1 | 3.8 | 3.4 | -11.6 | -16.6 | · | 0.0
Cc1cc(C)c2c(N)c(C(=O)c3ccccc3Cl)sc2n1 | 56.4* | 3.4 | -16.3 | -1.9 | · | 0.0
CCS(=O)(=O)c1ccc(OC)c(N=Nc2ccc(O)c3ncccc23)c1 | 18.4 | 108.2* | -8.7 | -4.2 | 11.6 | 0.0
COc1ccc([N+](=O)[O-])cc1Nc1c2ccccc2nc2ccccc12 | 32.9 | 66.3 | -20.0 | 130.7* | · | 0.2
N#CCC(=O)N/N=C/c1c(-c2ccccc2)n(-c2ccccc2)c2ccccc12 | 32.3 | 5.0 | -6.4 | · | · | 0.2
COc1ccc(C2CC(c3ccc(Br)cc3)=NN2C(=O)CSC2=NN3CCCC(=O)N=C3S2)cc1 (stereo unspecified) | 60.0* | -0.1 | -14.0 | -17.4 | · | 0.2
CCOC(=O)c1sc2nccc(N(C)C)c2c1N=CNOCc1c(F)cccc1Cl | 69.9* | · | -11.5 | 35.0 | 39.5 | -0.1
COC(=O)c1ccccc1NC(=O)c1nc(S(=O)(=O)Cc2ccccc2)ncc1Cl | 44.0 | 98.7* | -11.9 | 99.8* | · | -0.1
COc1ccc(-n2cc(-c3ccccc3)c3c(N4CC(C)OC(C)C4)ncnc32)cc1 (stereo unspecified) | 7.3 | 9.4 | -22.2 | 69.2 | 68.5* | -0.2
